The results in this text go back to ChEMBL document CHEMBL1143889, “N-Phenyl and N-phenylalkyl-maleimides acting against Candida spp.: time-to-kill, stability, interaction with maleamic acids” (2008).

Holding throughout (format): functional
The test system of one assay is Kluyveromyces marxianus. Nature of the assay: Antifungal activity against Candida kefyr C 123-2000 after 48 hrs by CLSI M27-A2 method. The method, boiled down: (§1)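 Broth microdilution per CLSI M27-A2 in RPMI-1640, with twofold dilutions giving final 250–0.98 µg/mL. The inoculum was modified to 1–5 × 10⁴ CFU/mL instead of 1–5 × 10³, with ketoconazole and amphotericin B as positive controls. MIC was the lowest concentration giving total growth inhibition, read visually. Strains were grown on Sabouraud-chloramphenicol agar for 24 h at 37 °C.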

Another assay has as its system Candida tropicalis. Nature of the assay: Antifungal activity against Candida tropicalis C 137-1997 after 48 hrs by CLSI M27-A2 method. Put shortly:
as §1

In assay [1] the test system is Candida albicans. Nature of the assay: Antifungal activity against Candida albicans ATCC 10231 after 48 hrs by CLSI M27-A2 method. The settings on record: ATCC 10231, 48 h. The method, boiled down: as §1
In assay [2] the test system is Candida albicans. Nature of the assay: Antifungal activity against Candida albicans C 128-2000 after 48 hrs by CLSI M27-A2 method. The method, boiled down:
as §1

The test system of assay [3] is Candida albicans. Nature of the assay: Antifungal activity against Candida albicans C 127-2000 after 48 hrs by CLSI M27-A2 method. The method, boiled down:
as §1

In assay [4] the test system is Candida albicans. Nature of the assay: Antifungal activity against Candida albicans C 125-2000 after 48 hrs by CLSI M27-A2 method. The method, boiled down:
as §1

Another assay concerns Nakaseomyces glabratus. Nature of the assay: Antifungal activity against Candida glabrata C 115-2000 after 48 hrs by CLSI M27-A2 method. Put shortly:
as §1

Assay [5] relates to Candida albicans. Nature of the assay: Antifungal activity against Candida albicans C 130-2000 after 48 hrs by CLSI M27-A2 method. The method, boiled down: as §1
For another assay, the system named is Torulaspora delbrueckii. Nature of the assay: Antifungal activity against Candida coliculosa C 122-2000 after 48 hrs by CLSI M27-A2 method. Put shortly: as §1
Assay [6] deals with Candida albicans. Nature of the assay: Antifungal activity against Candida albicans C 129-2000 after 48 hrs by CLSI M27-A2 method. The method, boiled down: as §1
Assay [7] concerns Candida albicans. Nature of the assay: Antifungal activity against Candida albicans C 126-2000 after 48 hrs by CLSI M27-A2 method. Put shortly: as §1
The next assay relates to Candida parapsilosis. Nature of the assay: Antifungal activity against Candida parapsilosis C 124-2000 after 48 hrs by CLSI M27-A2 method. The settings on record: Lodderomyces parapsilosis. Put shortly:
as §1

In a further assay the test system is Pichia kudriavzevii. Nature of the assay: Antifungal activity against Candida krusei C 117-2000 after 48 hrs by CLSI M27-A2 method. Put shortly: as §1
The next assay has as its system Clavispora lusitaniae. Nature of the assay: Antifungal activity against Candida lusitaniae C 131-2000 after 48 hrs by CLSI M27-A2 method. The method, boiled down: as §1

Values after ≈ are worked out from the molar mass of the structure shown.

Turning to `O=C(O)/C=C\C(=O)NCCCc1ccccc1`, the minimum inhibitory concentration (MIC) against Kluyveromyces marxianus, with Candida tropicalis, against Candida albicans [1], against Candida albicans [2], in the assay with Candida albicans [3] and in the assay with Candida albicans [4] was more than 250 µg/mL in each case. The MIC against Nakaseomyces glabratus, against Candida albicans [5], against Torulaspora delbrueckii, in the assay on Candida albicans [6], with Candida albicans [7] and in the assay with Candida parapsilosis was more than 250 µg/mL in each case. The MIC in the assay with Pichia kudriavzevii and against Clavispora lusitaniae was more than 250 µg/mL each time.

In the case of `O=C(O)/C=C\C(=O)NCCCCc1ccccc1`, the MIC in the assay with Kluyveromyces marxianus, against Candida tropicalis, in the assay on Candida albicans [1], in the assay with Candida albicans [2], in the assay with Candida albicans [3] and against Candida albicans [4] was more than 250 µg/mL each time. Further, the MIC with Nakaseomyces glabratus, in the assay on Candida albicans [5], against Torulaspora delbrueckii, in the assay with Candida albicans [6], in the assay with Candida albicans [7] and against Candida parapsilosis was more than 250 µg/mL each time. In addition, the MIC against Pichia kudriavzevii and against Clavispora lusitaniae was more than 250 µg/mL throughout.

As for `CC(=O)N1CCN(c2ccc(OCC3COC(Cn4ccnc4)(c4ccc(Cl)cc4Cl)O3)cc2)CC1` (centres undefined) [KETOCONAZOLE], the MIC (usually the lowest concentration found to suppress growth) against Kluyveromyces marxianus was determined as 0.78 µg/mL (≈ 1.47 µM); in the assay on Candida tropicalis, 0.12 µg/mL (≈ 0.226 µM); in the assay on Candida albicans [1] it was 0.5 µg/mL (≈ 0.941 µM); in the assay with Candida albicans [2], 6.25 µg/mL (≈ 11.8 µM); in the assay with Candida albicans [3], 6.25 µg/mL (≈ 11.8 µM); with Candida albicans [4], 6.25 µg/mL (≈ 11.8 µM). In addition, the MIC in the assay with Nakaseomyces glabratus amounted to 1.56 µg/mL (≈ 2.94 µM); against Candida albicans [5] it was 6.25 µg/mL (≈ 11.8 µM); against Torulaspora delbrueckii it was 0.78 µg/mL (≈ 1.47 µM); against Candida albicans [6], 12.5 µg/mL (≈ 23.5 µM); against Candida albicans [7], 1.56 µg/mL (≈ 2.94 µM); against Candida parapsilosis, 0.78 µg/mL (≈ 1.47 µM). Moreover, the MIC in the assay with Pichia kudriavzevii was determined as 50 µg/mL (≈ 94.1 µM); against Clavispora lusitaniae it was 25 µg/mL (≈ 47 µM).

Regarding `O=C(O)/C=C\C(=O)Nc1ccccc1`, the MIC against Kluyveromyces marxianus, against Candida tropicalis, against Candida albicans [1], in the assay on Candida albicans [2], against Candida albicans [3] and with Candida albicans [4] was more than 250 µg/mL throughout. The MIC against Nakaseomyces glabratus, in the assay on Candida albicans [5], against Torulaspora delbrueckii, in the assay on Candida albicans [6], in the assay with Candida albicans [7] and against Candida parapsilosis was more than 250 µg/mL throughout. Also, the MIC in the assay on Pichia kudriavzevii and against Clavispora lusitaniae was more than 250 µg/mL each time.

On to `C[C@@H]1[C@H](O)[C@@H](C)/C=C/C=C/C=C/C=C/C=C/C=C/C=C/[C@H](O[C@@H]2O[C@H](C)[C@@H](O)[C@H](N)[C@@H]2O)C[C@@H]2O[C@](O)(C[C@@H](O)C[C@@H](O)[C@H](O)CC[C@@H](O)C[C@@H](O)CC(=O)O[C@H]1C)C[C@H](O)[C@H]2C(=O)O` [AMPHOTERICIN B], for which the MIC in the assay with Kluyveromyces marxianus was 0.78 µg/mL (≈ 0.844 µM); with Candida tropicalis, 0.12 µg/mL (≈ 0.13 µM); against Candida albicans [1], 1 µg/mL (≈ 1.08 µM); with Candida albicans [2] it was 1.56 µg/mL (≈ 1.69 µM); in the assay on Candida albicans [3] it was 0.78 µg/mL (≈ 0.844 µM); with Candida albicans [4], 0.78 µg/mL (≈ 0.844 µM). Further, the MIC in the assay with Nakaseomyces glabratus was 0.39 µg/mL (≈ 0.422 µM); against Candida albicans [5] it was 0.39 µg/mL (≈ 0.422 µM); against Torulaspora delbrueckii, 0.39 µg/mL (≈ 0.422 µM); in the assay with Candida albicans [6], 0.78 µg/mL (≈ 0.844 µM); in the assay with Candida albicans [7] it was 1.56 µg/mL (≈ 1.69 µM); in the assay on Candida parapsilosis, 0.78 µg/mL (≈ 0.844 µM). Besides, the minimum inhibitory concentration (MIC) in the assay on Pichia kudriavzevii and in the assay with Clavispora lusitaniae was 0.39 µg/mL (≈ 0.422 µM) each time.

With `O=C(O)/C=C\C(=O)NCc1ccccc1`, the MIC against Kluyveromyces marxianus, against Candida tropicalis, in the assay with Candida albicans [1], against Candida albicans [2], with Candida albicans [3] and in the assay on Candida albicans [4] was more than 250 µg/mL in each case. For the same compound, the MIC in the assay on Nakaseomyces glabratus, in the assay with Candida albicans [5], with Torulaspora delbrueckii, in the assay with Candida albicans [6], against Candida albicans [7] and in the assay on Candida parapsilosis was more than 250 µg/mL each time. For the same compound, the MIC with Pichia kudriavzevii and against Clavispora lusitaniae was more than 250 µg/mL throughout.
